Assay results taken from the RNAGym collection of RNA variant scans (doi:10.1126/science.aae0568).
Fewer inactive variants are shown than the library holds.

B1: tRNA (parent)
chain: GUUCCGUUGGCGUAAUGGUAACGCGUCUCCCUCCUAAGGAGAAGACUGCGGGUUCGAGUCCCGUACGGAACG

Variants of: B1
Experiment: yeast fitness relative to wild type (ratio to wild type); higher = fitter; tRNA-Arg(CCU), competitive growth, 37 C, YPD
In short: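 Genotype frequency changes were the basis for Darwinian fitness relative to wild type. The frequencies came from 100-nucleotide paired-end sequencing of gene amplicons from the start population and each end population of pooled yeast strains with tRNA-Arg(CCU) gene variants at the native locus. Competition ran in YPD at 37°C for 24 hours in six replicates, genotypes needed ≥ 100 starting reads, and estimates < 0.5 were set to 0.5.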

Compared with U3A C27A A69U, U3A C5U A14G C34G A43C is lower in yeast fitness: 0.627 for the first, ≤ 0.5 for the second.

First: U3A C33U A45U
Second: U3A A40C C62G G68C
The yeast fitness of the first is higher: 0.834 for the first, ≤ 0.5 for the second.

Going from U3A A65C A70C to U3A A21G C34G A40G C60G C62G, the yeast fitness falls from 0.679 to ≤ 0.5.

Going from U2G U3A to U3A G9A A14G C66U, the yeast fitness falls from 0.736 to 0.575.

U2G U3C G10C A69C and U3A C27G C31U C33U A42C C66U A70C cannot be ordered by yeast fitness: ≤ 0.5 for the first, ≤ 0.5 for the second.

Compared with U3A U13C A69U, U2G U26G G44C G58A A65G is lower in yeast fitness: 0.72 for the first, ≤ 0.5 for the second.

First: U3A G23C C46A C49A C61G
Second: U3A G6C A37U G58A
The yeast fitness of the first is lower: ≤ 0.5 for the first, 0.524 for the second.

U3A C5G U13G G39C A70C and U3A A15U G48A A57G C61A cannot be ordered by yeast fitness: ≤ 0.5 for the first, ≤ 0.5 for the second.

U3A C24G C29A G50C A57C C66U and U3A A40G U53A cannot be ordered by yeast fitness: ≤ 0.5 for the first, ≤ 0.5 for the second.

First: U3A C4U U7A G12A C30G
Second: U3A A36G A42C
The yeast fitness of the first is lower: ≤ 0.5 for the first, 0.647 for the second.

Compared with U3A A36G A42U, U3A G12C G52A A65U is lower in yeast fitness: 0.619 for the first, ≤ 0.5 for the second.

U3A A21C C24G G56A and U3A C31U A40C A70G cannot be ordered by yeast fitness: ≤ 0.5 for the first, ≤ 0.5 for the second.

Going from U2G U8C C27U C46U to U2G U35C A42C U47A G63C A69C, the yeast fitness falls from 0.789 to ≤ 0.5.

U3A U8A A43U C55U and U3A G10A U19A A42G U64A cannot be ordered by yeast fitness: ≤ 0.5 for the first, ≤ 0.5 for the second.

Going from U3A C27G A69C to U3A C24G C60G, the yeast fitness rises from ≤ 0.5 to 0.645.

Going from U3A A15C G17C to U3A A14G C55U G63C, the yeast fitness falls from 0.507 to ≤ 0.5.

U3A C4U C33U C61A and U3A C4U U13A G51A cannot be ordered by yeast fitness: ≤ 0.5 for the first, ≤ 0.5 for the second.

Compared with U3A G10A U32G C66A, U3A G25A G58C C66U is higher in yeast fitness: ≤ 0.5 for the first, 0.596 for the second.

Going from U3A C30G C33U G67U to U3A C29A, the yeast fitness rises from ≤ 0.5 to 0.653.

Going from U3A C29U to U3A C5G C29G A36C U53G, the yeast fitness falls from 0.85 to ≤ 0.5.

Compared with U3A C31U A40C, U3A C11G A14C C62U G67C is lower in yeast fitness: 0.566 for the first, ≤ 0.5 for the second.

U3A U16C U19C C46U and U3A G6C C31A U47G C62A cannot be ordered by yeast fitness: ≤ 0.5 for the first, ≤ 0.5 for the second.

First: U3A C46A G67U
Second: U3A C30A
The yeast fitness of the first is lower: 0.603 for the first, 0.834 for the second.

Going from U3A C30G to U3A C5G U13G C46G C62G A70U, the yeast fitness falls from 0.598 to ≤ 0.5.

U3A A15G U19A U32C G41A G50A and U2G U16G C27A A36C A70C cannot be ordered by yeast fitness: ≤ 0.5 for the first, ≤ 0.5 for the second.

Compared with U3A C60A, U3A A36G C62U is higher in yeast fitness: 0.677 for the first, 0.69 for the second.

Going from U3A C4U to U3A C4G, the yeast fitness falls from 0.874 to 0.792.

Compared with U3A C4A, U3A U7G is higher in yeast fitness: 0.681 for the first, 0.734 for the second.

U3A A40C C55A C66A and U3A C24A U28C C61A cannot be ordered by yeast fitness: ≤ 0.5 for the first, ≤ 0.5 for the second.

U3A C5G U7C U35A A40U C46G U53A G68C and U3A G9A A37G G68C A69G cannot be ordered by yeast fitness: ≤ 0.5 for the first, ≤ 0.5 for the second.

U3A C11A C33U A70C and U3A C31U U35G C62U cannot be ordered by yeast fitness: ≤ 0.5 for the first, ≤ 0.5 for the second.

U3A G38A A40G A69U and U3A A14U A42U C55A cannot be ordered by yeast fitness: ≤ 0.5 for the first, ≤ 0.5 for the second.

First: U3A A15C
Second: U3A C31G G67U
The yeast fitness of the first is higher: 0.659 for the first, 0.542 for the second.

Compared with U3A C31U A70U, U3A G48C U59C is lower in yeast fitness: 0.688 for the first, 0.537 for the second.

First: U2G U26G C49G
Second: U3A C22G C29U G63A
The yeast fitness of the first is higher: 0.724 for the first, ≤ 0.5 for the second.

Going from U3A C30U A42G C61U to U3A C4U G25C, the yeast fitness falls from 0.602 to ≤ 0.5.

First: U3A G9C
Second: U3A G9A
The yeast fitness of the first is lower: 0.567 for the first, 0.977 for the second.

U3A C30G C66G and U3A A21U G51C cannot be ordered by yeast fitness: ≤ 0.5 for the first, ≤ 0.5 for the second.

U3A A37C C60A A70G and U3A G9A U19A G44C C61U C62G cannot be ordered by yeast fitness: ≤ 0.5 for the first, ≤ 0.5 for the second.

Compared with U2G U26C, U3A C24U U53A is lower in yeast fitness: 0.918 for the first, 0.548 for the second.

Going from U2G G68C to U3A A21G A45U G67C, the yeast fitness falls from 0.705 to ≤ 0.5.

First: U3A C46A A69C
Second: U3A C4A U8C C29G A37C C62U A70U
The yeast fitness of the first is higher: 0.997 for the first, ≤ 0.5 for the second.

Going from U3A U13C G68A to U3A G9C C31G C61U, the yeast fitness rises from 0.528 to 0.581.

Compared with U3A A40C U47A, U3A G6A C46U is lower in yeast fitness: 0.647 for the first, 0.638 for the second.

Compared with U3A C24A G63A U64A, U3A C49U A69U is higher in yeast fitness: ≤ 0.5 for the first, 0.759 for the second.

Compared with U3A C4G G41A G63C C66A, U3A A20U C29G A40U G50C is lower in yeast fitness: 0.576 for the first, ≤ 0.5 for the second.

Going from U3A C4G C62U A70C to U2G U3C C55U C61A, the yeast fitness falls from 0.754 to ≤ 0.5.

Compared with U3A C27U A37U A69C, U2G G51A G58C is higher in yeast fitness: ≤ 0.5 for the first, 0.562 for the second.

Going from U3A C4A U8C C29G A37C to U2G U7G U16C C34U U54C A65U, the yeast fitness falls from 0.581 to ≤ 0.5.

First: U2G U54G
Second: U2G U54C
The yeast fitness of the first is lower: ≤ 0.5 for the first, 0.962 for the second.

U3A G12A U19A G38C G48A and U3A A14U G41C G67C cannot be ordered by yeast fitness: ≤ 0.5 for the first, ≤ 0.5 for the second.

U3A C11G U28A G41C G58C and U3A A14U G50A A69C cannot be ordered by yeast fitness: ≤ 0.5 for the first, ≤ 0.5 for the second.

First: U3A A43U C66U
Second: U3A C5A A45C G50C
The yeast fitness of the first is higher: 0.635 for the first, ≤ 0.5 for the second.

U3A C5G C11U C24A C30U A70G and U2G U7G U16C C34U G50A U54C A65U cannot be ordered by yeast fitness: ≤ 0.5 for the first, ≤ 0.5 for the second.

Going from U3A A36U C55A C62U to U2G G52A G56A, the yeast fitness rises from ≤ 0.5 to 0.81.

Compared with U3A G63C, U3A G63A is higher in yeast fitness: 0.743 for the first, 0.772 for the second.

First: U3A C4A A21U G56C G58A
Second: U3A A15G U28C C60A
The yeast fitness of the first is lower: ≤ 0.5 for the first, 0.522 for the second.

U3A C4U U7A C24U C61A C62G A65G and U3A U8A C27G cannot be ordered by yeast fitness: ≤ 0.5 for the first, ≤ 0.5 for the second.

Compared with U3A G10C A36U A40C A57C, U2G U19G is higher in yeast fitness: ≤ 0.5 for the first, 1.24 for the second.

Going from U3A A40U to U3A C11U C55G A65C, the yeast fitness falls from 0.841 to ≤ 0.5.

Going from U2G U13A C22U C61U C66U to U2G U26C G56A, the yeast fitness rises from ≤ 0.5 to 0.547.

Going from U3A G12A C29G G39A C66G to U3A C33U, the yeast fitness rises from ≤ 0.5 to 0.791.

U2G U3A C5U U7C U8C A20C U35C A37U A57C and U3A C4U G25C G63C cannot be ordered by yeast fitness: ≤ 0.5 for the first, ≤ 0.5 for the second.

U3A G9A C30A A42U C49U U59C A69C and U3A C24G A57U cannot be ordered by yeast fitness: ≤ 0.5 for the first, ≤ 0.5 for the second.

U3A C5A G6C A15G U16A G67U and U2G U3C A20G C33U G39A cannot be ordered by yeast fitness: ≤ 0.5 for the first, ≤ 0.5 for the second.

Compared with U3A A21C G25U A43C C61A C62U, U3A G18A C22U is lower in yeast fitness: 0.592 for the first, ≤ 0.5 for the second.

U3A C11A A69C and U2G G48C G52C C62G C66U cannot be ordered by yeast fitness: ≤ 0.5 for the first, ≤ 0.5 for the second.

U3A C55G A65C and U3A A42U A43G G48C U53A A69C cannot be ordered by yeast fitness: ≤ 0.5 for the first, ≤ 0.5 for the second.

U3A C5G A14G C24A G51C G52C and U3A C5U C31G A57G cannot be ordered by yeast fitness: ≤ 0.5 for the first, ≤ 0.5 for the second.

U2G U13G C49U G56A A70G and U3A C5U C22G C34G A37G A65G cannot be ordered by yeast fitness: ≤ 0.5 for the first, ≤ 0.5 for the second.

Compared with U3A A15G G48C, U3A C22U G39A C66U is lower in yeast fitness: 0.595 for the first, 0.576 for the second.

U3A C46U G48A C55U U59A and U3A C5A G6C A15G U16A C49G cannot be ordered by yeast fitness: ≤ 0.5 for the first, ≤ 0.5 for the second.

U3A G6C G17A A37U G58A and U3A A21U C60G C66U cannot be ordered by yeast fitness: ≤ 0.5 for the first, ≤ 0.5 for the second.

Compared with U3A C11U U35C A65C, U2G U19G A70C is higher in yeast fitness: ≤ 0.5 for the first, 0.685 for the second.

Going from U3A C22G C27G U59C C62U G68U to U3A C34U C49A G52A, the yeast fitness rises from ≤ 0.5 to 0.622.

Compared with U3A G12C A21C A36C A70U, U2G U54A C61U A65C G67U is higher in yeast fitness: 0.553 for the first, 0.576 for the second.

U3A C30G G68A and U3A C11G G12A C22U G39A A65G cannot be ordered by yeast fitness: ≤ 0.5 for the first, ≤ 0.5 for the second.

Going from U3A A14G G23C C49G to U3A U13C C29A A43G G67C, the yeast fitness rises from 0.503 to 0.595.

Going from U2G G50C U59A to U3A A21G A65C, the yeast fitness rises from 0.547 to 0.64.

U3A C4A A21U and U3A C5A C33G C34U C61G cannot be ordered by yeast fitness: ≤ 0.5 for the first, ≤ 0.5 for the second.

Compared with U2G U19A A21G A65U G67C, U2G U19A A21G C31U A65U G67C is lower in yeast fitness: 0.543 for the first, ≤ 0.5 for the second.

Compared with U3A U8A C31G A40C, U3A G12C A21C A36C is lower in yeast fitness: 0.563 for the first, ≤ 0.5 for the second.

First: U3A C34U
Second: U3A C22U G39A
The yeast fitness of the first is higher: 0.735 for the first, ≤ 0.5 for the second.

U3A C4U C5U showed a yeast fitness of 0.594.
